Test results: ChEMBL document CHEMBL1154689, “Coordination chemistry based approach to lipophilic inhibitors of 1-deoxy-D-xylulose-5-phosphate reductoisomerase” (J Med Chem, 2009)
In brackets after ≈: the same amount, converted by molar mass.

Experiments:
Escherichia coli [1] = assay: Antibacterial activity against Escherichia coli B/r after 24 hrs by NCCLS method; type: functional
Outline: (§1)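 MIC taken as the lowest agent concentration preventing visible bacterial growth after 24 h incubation at 37 °C.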

Bacillus anthracis = assay: Antibacterial activity against Bacillus anthracis Sterne after 24 hrs by NCCLS method; type: functional
[2] = Inhibition of Escherichia coli M15 DXR
Pseudomonas aeruginosa = assay: Antibacterial activity against Pseudomonas aeruginosa H45006 after 24 hrs by NCCLS method; type: functional; conditions: H45006, 24 h; outline: as §1
Micrococcus luteus = assay: Antibacterial activity against Micrococcus luteus WT after 24 hrs by NCCLS method; type: functional; outline: as §1
Escherichia coli [3] = assay: Inhibition of Escherichia coli M15 DXR at 100 uM
[4] = Cytotoxicity against human BEAS2B cells after 24 hrs by MTS assay; type: cell-based; conditions: BEAS-2B
[5] = Cytotoxicity against human WI38 cells after 24 hrs by MTS assay; type: cell-based; conditions: WI-38, 24 h

| Structure (SMILES) | MIC (Escherichia coli [1]) [µM] | MIC (Bacillus anthracis) [µM] | MIC (Pseudomonas aeruginosa) [µM] | MIC (Micrococcus luteus) [µM] | inhibition (Escherichia coli [3]) [%] | further results |
| --- | --- | --- | --- | --- | --- | --- |
| O=CN(O)CCCP(=O)(O)O [FOSMIDOMYCIN] | 10 (≈ 1.83 µg/mL) | 100 (≈ 18.3 µg/mL) | 20 (≈ 3.66 µg/mL) | > 1000 |  | IC50 [2]: 0.08 µM |
| Nc1cc(-c2ccccc2)ccc1O |  |  |  |  | 0 |  |
| O=C(Cc1ccccc1)NO |  |  |  |  | 26 |  |
| O=c1ccn(O)c(=O)n1Cc1ccccc1 |  |  |  |  | 0 |  |
| Oc1cnc(Cc2ccccc2)nc1O |  |  |  |  | 30 |  |
| O=P(O)(O)CCc1ccc(O)c(O)c1 | > 1000 | 1000 (≈ 218 µg/mL) | 1000 (≈ 218 µg/mL) | > 1000 |  |  |
| O=c1cc(Cc2ccccc2)occ1O |  |  |  |  | 0 |  |
| O=c1n(O)ccn1Cc1ccccc1 |  |  |  |  | 19 |  |
| Oc1ccc(-c2ccccc2)cn1 |  |  |  |  |  | IC50 [2]: 75 µM |
| O=c1cc(Cc2ccccc2)[nH]cc1O |  |  |  |  | 0 |  |
| O=c1ccc(-c2ccccc2)cn1O [1-HYDROXY-5-PHENYLPYRIDIN-2(1H)-ONE] | 100 (≈ 18.7 µg/mL) | 20 (≈ 3.74 µg/mL) | 50 (≈ 9.36 µg/mL) | 100 (≈ 18.7 µg/mL) |  | IC50 [4]: > 300 µM; IC50 [2]: 1.4 µM; IC50 [5]: > 300 µM |
| NC[C@H]1O[C@H](O[C@H]2[C@H](O)[C@@H](O[C@H]3O[C@H](CO)[C@@H](O)[C@H](N)[C@H]3O)[C@H](N)C[C@@H]2N)[C@H](O)[C@@H](O)[C@@H]1O [KANAMYCIN] | 10 (≈ 4.85 µg/mL) | 5 (≈ 2.42 µg/mL) | 200 (≈ 96.9 µg/mL) | 20 (≈ 9.69 µg/mL) |  |  |
| O=C(O)c1cc(-c2ccccc2)ccc1O |  |  |  |  | 0 |  |
| Oc1ccc(-c2ccccc2)cc1O | 500 (≈ 93.1 µg/mL) | 200 (≈ 37.2 µg/mL) | 200 (≈ 37.2 µg/mL) | 200 (≈ 37.2 µg/mL) |  |  |
| Oc1ccc(Cc2ccccc2)cc1O | 1000 (≈ 200 µg/mL) | 200 (≈ 40 µg/mL) | 200 (≈ 40 µg/mL) | 200 (≈ 40 µg/mL) |  | IC50 [2]: 22.4 µM |
| CC1(C)S[C@@H]2[C@H](NC(=O)[C@H](N)c3ccccc3)C(=O)N2[C@H]1C(=O)O [AMPICILLIN] | 5 (≈ 1.75 µg/mL) | 0.1 (≈ 0.0349 µg/mL) | 500 (≈ 175 µg/mL) | 1 (≈ 0.349 µg/mL) |  |  |
| O=C(O)CCc1ccc(O)c(O)c1 |  |  |  |  | 26.2 |  |
| [O-][n+]1cccc(-c2ccccc2)c1 |  |  |  |  | 0 |  |
